Laboratory results reported in ChEMBL document CHEMBL4152356, “Amphipathic sulfonamidobenzamides mimicking small antimicrobial marine natural products; investigation of antibacterial and anti-biofilm activity against antibiotic resistant clinical isolates” (Bioorg Med Chem, 2018).

Legend:
Bacillus subtilis = test: Antibacterial activity against Bacillus subtilis 168 ATCC 23857 after 48 hrs by microdilution method; format: functional; details: subsp. subtilis str. 168 ATCC 23857, 48 h
In short: (§1)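 Broth microdilution (CLSI M07-A9, modified) in Mueller-Hinton broth; inoculum about 2.5-3 × 10^4 cells/ml mixed 1:1 with serial compound dilutions. Stock solutions in up to 100% DMSO, final DMSO ≤1%. Incubated 35 °C for 48 h.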

Escherichia coli [1] = test: Antibacterial activity against Escherichia coli ATCC 25922 after 48 hrs by microdilution method; format: functional; details: ATCC 25922, 48 h; in short: as §1
Pseudomonas aeruginosa [2] = test: Antibacterial activity against Pseudomonas aeruginosa PAO1 DSM 19880 ATCC 15692 after 48 hrs by microdilution method; format: functional; details: PAO1 DSM 19880 ATCC 15692, 48 h; in short: as §1
Erythrocyte = test: Hemolytic activity against human RBC measured after 1 hr; format: cell-based
In short: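 Washed human RBCs from a healthy donor (heparinized) at 10% in PBS pH 7.4, mixed 9:1 with serial compound dilutions, 37 °C for 1 h. Baseline set by 0.5% DMSO in 50% PBS, 100% lysis by 0.05% Triton X-100. EC50 is the concentration giving 50% lysis.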

Enterococcus sp. = test: Antibacterial activity against Enterococcus sp. clinical isolates after 24 hrs by microdilution method; format: functional
In short: (§2)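 Clinical isolate screen by broth microdilution with about 1-1.2 × 10^6 cells/ml and 24 h incubation. MIC is the lowest concentration with no growth. For isolate collections, MIC90 is the MIC inhibiting ≥90% of isolates. Multidrug resistance was defined as resistance to at least […] antimicrobial class.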

Pseudomonas aeruginosa [3] = test: Antibacterial activity against Pseudomonas aeruginosa clinical isolates after 24 hrs by microdilution method; format: functional; in short: as §2
Staphylococcus aureus [4] = test: Antibacterial activity against methicillin resistant Staphylococcus aureus NCTC 10442 clinical isolate after 24 hrs by microdilution method; format: functional; details: NCTC 10442, 24 h
In short: (§3)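 Broth microdilution in Mueller-Hinton broth (modified CLSI M07-A9), clinical isolates at about 1-1.2 × 10^6 cells/ml. Inoculum mixed 1:1 with serial compound dilutions; stocks made in up to 100% DMSO, final DMSO ≤1%. Incubated 24 h.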

Staphylococcus aureus [5] = test: Antibacterial activity against methicillin resistant Staphylococcus aureus 85/2082 clinical isolate after 24 hrs by microdilution method; format: functional; details: 85/2082, 24 h; in short: as §3
Staphylococcus aureus [6] = test: Antibacterial activity against methicillin resistant Staphylococcus aureus WIS clinical isolate after 24 hrs by microdilution method; format: functional; in short: as §3
Staphylococcus aureus [7] = test: Antibacterial activity against methicillin resistant Staphylococcus aureus IHT 99040 clinical isolate after 24 hrs by microdilution method; format: functional; details: IHT 99040, 24 h; in short: as §3
Enterococcus faecium [8] = test: Antibacterial activity against vancomycin resistant Enterococcus faecium 50,673,722 clinical isolate after 24 hrs by microdilution method; format: functional; details: Enterococcus faecium, 50,673,722, 24 h; in short: as §3
Enterococcus faecium [9] = test: Antibacterial activity against vancomycin resistant Enterococcus faecium 50,901,530 clinical isolate after 24 hrs by microdilution method; format: functional; details: Enterococcus faecium, 50,901,530, 24 h; in short: as §3
Enterococcus faecium [10] = test: Antibacterial activity against vancomycin resistant Enterococcus faecium K36-18 clinical isolate after 24 hrs by microdilution method; format: functional; details: K36-18, 24 h; in short: as §3
Enterococcus faecium [11] = test: Antibacterial activity against vancomycin resistant Enterococcus faecium TUH50-22 clinical isolate after 24 hrs by microdilution method; format: functional; details: TUH50-22, 24 h; in short: as §3
Escherichia coli [12] = test: Antibacterial activity against oxacillinase 48-producing Escherichia coli 50,579,417 clinical isolate after 24 hrs by microdilution method; format: functional; details: Escherichia coli, 50,579,417, 24 h; in short: as §2
Escherichia coli [13] = test: Antibacterial activity against Verona integron-encoded metallo-beta-lactamase 29-producing Escherichia coli 50,639,799 clinical isolate after 24 hrs by microdilution method; format: functional; details: Escherichia coli, 50,639,799, 24 h; in short: as §2
Escherichia coli [14] = test: Antibacterial activity against New Delhi metallo-beta-lactamase 1-producing Escherichia coli 50,676,002 clinical isolate after 24 hrs by microdilution method; format: functional; details: Escherichia coli, 50,676,002, 24 h; in short: as §2
Escherichia coli [15] = test: Antibacterial activity against New Delhi metallo-beta-lactamase 1-producing Escherichia coli 50,739,822 clinical isolate after 24 hrs by microdilution method; format: functional; details: Escherichia coli, 50,739,822, 24 h; in short: as §2
Escherichia coli [16] = test: Antibacterial activity against imipenem 26-type carbapenemase-producing Escherichia coli 50,857,972 clinical isolate after 24 hrs by microdilution method; format: functional; details: Escherichia coli, 50,857,972, 24 h; in short: as §2
Pseudomonas aeruginosa [17] = test: Antibacterial activity against Verona integron-encoded metallo-beta-lactamase 4-producing Pseudomonas aeruginosa K3473 clinical isolate after 24 hrs by microdilution method; format: functional; details: K3473, 24 h; in short: as §2
Pseudomonas aeruginosa [18] = test: Antibacterial activity against New Delhi metallo-beta-lactamase 1-producing Pseudomonas aeruginosa 50,692,172 clinical isolate after 24 hrs by microdilution method; format: functional; details: Pseudomonas aeruginosa, 50,692,172, 24 h; in short: as §2
Pseudomonas aeruginosa [19] = test: Antibacterial activity against Verona integron-encoded metallo-beta-lactamase-producing Pseudomonas aeruginosa 50,692,520 clinical isolate after 24 hrs by microdilution method; format: functional; details: Pseudomonas aeruginosa, 50,692,520, 24 h; in short: as §2
Klebsiella pneumoniae [20] = test: Antibacterial activity against KPC2-producing Klebsiella pneumoniae K4725 clinical isolate after 24 hrs by microdilution method; format: functional; details: K4725, 24 h; in short: as §2
Klebsiella pneumoniae [21] = test: Antibacterial activity against New Delhi metallo-beta-lactamase 1-producing Klebsiella pneumoniae K6645 clinical isolate after 24 hrs by microdilution method; format: functional; details: K6645, 24 h; in short: as §2
Klebsiella pneumoniae [22] = test: Antibacterial activity against oxacillinase 245-producing Klebsiella pneumoniae 50,625,602 clinical isolate after 24 hrs by microdilution method; format: functional; details: Klebsiella pneumoniae, 50,625,602, 24 h; in short: as §2
Klebsiella pneumoniae [23] = test: Antibacterial activity against Verona integron-encoded metallo-beta-lactamase 1-producing Klebsiella pneumoniae 50,667,959 clinical isolate after 24 hrs by microdilution method; format: functional; details: Klebsiella pneumoniae, 50,667,959, 24 h; in short: as §2
Acinetobacter baumannii [24] = test: Antibacterial activity against oxacillinase 58-producing Acinetobacter baumannii K12-21 clinical isolate after 24 hrs by microdilution method; format: functional; details: K12-21, 24 h; in short: as §3
Acinetobacter baumannii [25] = test: Antibacterial activity against oxacillinase 23-producing Acinetobacter baumannii K44-35 clinical isolate after 24 hrs by microdilution method; format: functional; details: K44-35, 24 h; in short: as §3
Acinetobacter baumannii [26] = test: Antibacterial activity against oxacillinase 23-producing Acinetobacter baumannii K47-42 clinical isolate after 24 hrs by microdilution method; format: functional; details: K47-42, 24 h; in short: as §3
Acinetobacter baumannii [27] = test: Antibacterial activity against oxacillinase 24-producing Acinetobacter baumannii K55-13 clinical isolate after 24 hrs by microdilution method; format: functional; details: K55-13, 24 h; in short: as §3
[28] = tested on: Staphylococcus epidermidis; test: Antibiofilm activity against Staphylococcus epidermidis RP62A ATCC 35984/CCUG 31568 incubated for 24 +/- 2 hrs by crystal violet staining based assay; format: functional
In short: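 Mature S. epidermidis RP62A biofilms: filtered overnight TSB culture adjusted to 2 McFarland, diluted in TSB with 1% glucose to about 6 × 10^6 CFU/ml, grown 24 ± 2 h at 37 °C static, then PBS-washed. Compounds in 50% TSBglu added for 24 ± 2 h at 37 °C. Biomass given as % of untreated control; ≥90% eradication threshold. Compounds tested at 2x, 5x and 10x MIC, 4-8 parallels on 2-3 plates, highest and lowest values excluded.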

Compound | MIC (Bacillus subtilis) [µg/mL] | MIC (Escherichia coli [1]) [µg/mL] | MIC (Pseudomonas aeruginosa [2]) [µg/mL] | EC50 (Erythrocyte) [µg/mL] | MIC (Enterococcus sp.) [µg/mL] | MIC (Pseudomonas aeruginosa [3]) [µg/mL] | MIC (Staphylococcus aureus [4]) [µg/mL] | MIC (Staphylococcus aureus [5]) [µg/mL] | MIC (Staphylococcus aureus [6]) [µg/mL] | MIC (Staphylococcus aureus [7]) [µg/mL] | MIC (Enterococcus faecium [8]) [µg/mL] | MIC (Enterococcus faecium [9]) [µg/mL] | MIC (Enterococcus faecium [10]) [µg/mL] | MIC (Enterococcus faecium [11]) [µg/mL] | MIC (Escherichia coli [12]) [µg/mL] | MIC (Escherichia coli [13]) [µg/mL] | MIC (Escherichia coli [14]) [µg/mL] | MIC (Escherichia coli [15]) [µg/mL] | MIC (Escherichia coli [16]) [µg/mL] | MIC (Pseudomonas aeruginosa [17]) [µg/mL] | further results
CN(c1ccc(C(=O)NCCCNC(=N)N)cc1)S(=O)(=O)c1cc(C(C)(C)C)cc(C(C)(C)C)c1.Cl | 4 | 16 | 16 | 55 | 8 to 16 | 8 to 16 | 8 | 8 | 8 | 8 | 16 | 16 | 16 | 16 | ≥ 32 | 32 | ≥ 32 | ≥ 32 | 32 | 32 | MIC (Pseudomonas aeruginosa [18]): 32 µg/mL; MIC (Pseudomonas aeruginosa [19]): 32 µg/mL; MIC (Klebsiella pneumoniae [20]): ≥ 32 µg/mL; MIC (Klebsiella pneumoniae [21]): 32 µg/mL; MIC (Klebsiella pneumoniae [22]): ≥ 32 µg/mL; MIC (Klebsiella pneumoniae [23]): ≥ 32 µg/mL; MIC (Acinetobacter baumannii [24]): ≥ 32 µg/mL; MIC (Acinetobacter baumannii [25]): ≥ 32 µg/mL; MIC (Acinetobacter baumannii [26]): 32 µg/mL; MIC (Acinetobacter baumannii [27]): ≥ 32 µg/mL; MBIC=>90 [28]: 40 µg/mL
CC(C)(C)c1cc(C(C)(C)C)cc(S(=O)(=O)Nc2cc3ccccc3cc2C(=O)NCCNC(=N)N)c1.Cl | 4 | 8 | 32 | 25 | 8 | 32 to 64 | 8 | 8 | 8 | 8 | 8 | 8 | 8 | 4 | ≥ 32 | ≥ 32 | > 32 | > 32 | > 32 | ≥ 32 | MIC (Pseudomonas aeruginosa [18]): > 64 µg/mL; MIC (Pseudomonas aeruginosa [19]): ≥ 64 µg/mL; MIC (Klebsiella pneumoniae [20]): > 32 µg/mL; MIC (Klebsiella pneumoniae [21]): 32 µg/mL; MIC (Klebsiella pneumoniae [22]): ≥ 32 µg/mL; MIC (Klebsiella pneumoniae [23]): ≥ 32 µg/mL; MIC (Acinetobacter baumannii [24]): 32 µg/mL; MIC (Acinetobacter baumannii [25]): 32 µg/mL; MIC (Acinetobacter baumannii [26]): 32 µg/mL; MIC (Acinetobacter baumannii [27]): 32 µg/mL; MBIC=>90 [28]: 40 µg/mL
